Bioassay records from PubChem BioAssay.
MC4R barr agon: MC4R agonists recruiting beta-arrestin, primary screen, cell-based, luminescence, agonist arm of biased-ligand search; U2OS MC4R beta-arrestin complementation; percent of melanotan II response, DMSO zero; 0.98% of 360,000 active; activation, % at 8.9 µM; AID 540308, 2011;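 active = activation above a per-plate cutoff, the mean activation of sample wells on that plate plus 3 SD, cut at about 8% in these data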
MC4R antagonist: MC4R antagonists of cAMP signaling, primary screen, cell-based, TR-FRET, antagonist arm of biased-ligand search | MC4R-expressing cells, MTII-stimulated cAMP, LANCE TR-FRET | 0.48% of 360,000 active | inhibition, % at 6.5 µM;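 active = inhibition above its plate's cutoff, the mean of tested wells on that plate plus 3 SD, cut at about 29% in these data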;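 also: 0% = Melanotan II alone and 100% = Melanotan II plus saturating MCL0020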
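System – human MC4R-expressing U2OS cells · Also added – Melanotan II · Dosing – one concentration, 6.5 µM nominal · Timing – 30-min compound, 1-h challenge, 1-h detection, room temperature · Measured by – Eu-cAMP/anti-cAMP TR-FRET, emission 671 nm · Replicates – singlicate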
HTR2A ag: mouse Htr2a agonists via beta-arrestin recruitment, primary screen, cell-based, luminescence. activation, % at 7.6 µM. CHO-K1 mHTR2A beta-arrestin complementation; percent of 30 µM serotonin response. 5-hydroxytryptamine receptor 2A (Mus musculus), P35363. 0.66% of 360,000 active;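 active = activation above a run cutoff, the mean activation of all tested compounds plus 3 SD, cut at about 14% in these data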;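 also: 0% = plate median of compound wells and 100% = 30 µM serotonin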
EBI2 block: EBI2 receptor antagonists, beta-arrestin recruitment, primary screen, cell-based, luminescence, 7a,25-OHC stimulation, uHTS; G-protein coupled receptor 183 (Homo sapiens), P32249; 7a,25-OHC stimulated; inhibition, % at 5 µM; 0.81% of 360,000 active; AID 651636, 2012; in the data active = inhibition above about 38%;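 also: enzyme fragment complementation signal reports receptor beta-arrestin coupling in cells; 0% = agonist plus DMSO wells and 100% = wells without agonist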
Target sequence (P32249 whole entry, looked up, the tested form may be a part): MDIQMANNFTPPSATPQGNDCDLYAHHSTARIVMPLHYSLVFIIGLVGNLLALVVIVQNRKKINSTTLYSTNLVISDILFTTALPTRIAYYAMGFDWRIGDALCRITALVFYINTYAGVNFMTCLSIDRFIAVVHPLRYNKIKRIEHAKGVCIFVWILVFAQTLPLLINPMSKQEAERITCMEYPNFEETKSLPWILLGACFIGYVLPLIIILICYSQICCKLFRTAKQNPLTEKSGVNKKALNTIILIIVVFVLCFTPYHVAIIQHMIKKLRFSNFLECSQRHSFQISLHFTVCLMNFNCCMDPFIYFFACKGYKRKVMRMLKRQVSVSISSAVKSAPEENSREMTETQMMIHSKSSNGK
Starred values were filed as active, the others as inactive; nt = no result given. Only some compounds are listed: those with a hit (about 2.8% of all), similar ones and a draw of the others.

SMILES	MC4R barr agon	MC4R antagonist	HTR2A ag	EBI2 block
CCc1ccc(-c2nc(CN3CCC(C(=O)N4CCN(c5ccccc5)CC4)CC3)c(C)o2)cc1	9.5*	9	-6	16
Cc1ccc(C)c(N2CCN(S(=O)(=O)c3ccc(-c4ccc(=O)[nH]n4)o3)CC2)c1	11*	0	-2	11
CCCCn1nnnc1C(c1cc2ccccc2o1)N1CCN(C(=O)OC(C)(C)C)CC1 (stereo not given)	nt	nt	-3	8
O=C(Cc1cccs1)NCCSc1c(-c2ccc(Cl)cc2)[nH]c2ccccc12	3	8	-9	15
O=C(Cc1c[nH]c2ccccc12)NCc1ccc(Cl)cc1	-2	2	-1	32
CCOc1ccc(/C=C/C(=O)Nc2ccccc2C(F)(F)F)cc1	8.8*	7	-1	7
Cc1ccc(C(O)(C(=O)NN(C(=O)c2ccccc2)c2ccccc2)c2ccc(C)cc2)cc1	8.3*	5	3	-7
Cc1cc(C)c(S(=O)(=O)N2CCCC(C(=O)NCc3cccnc3)C2)c(C)c1 (stereo not given)	-5	15	-3	-2
COC(=O)c1cc2c(n1S(=O)(=O)c1ccc(C)cc1)C(=O)C(=O)c1[nH]cc(C(=O)OCc3ccccc3)c1-2	37*	-27	-1	-25
C/C=C/CSc1nc2c(c(=O)[nH]c(=O)n2C)n1Cc1ccc(C)cc1	8.9*	-24	-6	6
NC(=O)c1ccc(NC(=O)COC(=O)CCC2CCCC2)cc1	-2	12	-1	-6
O=C(COc1ccc2ccc(=O)oc2c1)Nc1ccc(CCO)cc1	-2	-2	2	-7
Cc1ccc(N(NC(=O)C(O)(c2ccccc2)c2ccccc2)C(=O)CCl)cc1	10*	27	3	13
N#Cc1ccc(CN2CCN(C(=O)CCNS(=O)(=O)c3ccc(F)c(Cl)c3)CC2)cc1	-3	4	49*	-2
Cc1ccccc1/C=N/n1c(-c2ccccn2)n[nH]c1=S	0	-2	5	3
CCC(=O)c1cc2c(cc1NC(=O)c1ccc(C)cc1)OCCO2	1	1	-4	11
CCN(c1ccc(OC)cc1)S(=O)(=O)c1nnc(NC(=O)C(C)C)s1	1	-7	12	-2
O=C(OCC(=O)c1ccc[nH]1)c1cncc(Br)c1	-1	-4	15*	-1
CN[C@@H]1[C@H](O)[C@H](NC)[C@H]2O[C@@]3(O)C(=O)C[C@@H](C)O[C@H]3O[C@@H]2[C@H]1O	-3	3	16*	-4
COc1ccc(NC(=O)CN2CCCCC2)c([N+](=O)[O-])c1	0	8	16*	9
C=CCNc1nc(NCc2cccc(OC)c2)c2sc(-c3ccccc3)cc2n1	-1	-1	-2	57*
C=C(C)COc1ccc(-c2n[nH]c(C)c2-c2ccc(OC)cc2)c(O)c1	9.6*	12	-1	11
CCCCCC(=O)N1C[C@H](O)[C@@H](n2cc(-c3ccc(F)cc3)nn2)C[C@@H]1c1ccc(OC)cc1	3	12	0	19
O=C(CSc1ccccc1Cl)NC1CCCc2ccccc21 (stereo not given)	-1	4	-4	-12
CC1CCCC(NC(=O)c2cc(S(=O)(=O)N3CCCCC3)c[nH]2)C1C (stereo not given)	0	6	1	-7
SMILES	MC4R barr agon	MC4R antagonist	HTR2A ag	EBI2 block
OC(CN1CCN(C(c2ccccc2)c2ccccc2)CC1)c1ccccc1 (stereo not given)	10.0*	21	-8	-8
CCOc1ccc(OCC(=O)Nc2ccc(OC)cc2[N+](=O)[O-])cc1	1	-6	-2	-5
Brc1ccc(-c2nnc(Cc3ccccc3)o2)cc1	4	6	4	9
C=C(C)c1cccc(C(C)(C)NC(=O)NCc2ccc(OC)c(OC)c2)c1	-1	9	24*	4
CC1(C(=O)NS(=O)(=O)c2cccs2)CCN1C(=O)CCc1ccc(Cl)cc1Cl (stereo not given)	-1	0	5	7
Cc1ccccc1-c1ccc(Nc2ccc(N3CCOCC3)cc2)nn1	-2	6	-5	71*
Cc1ccccc1OCC(=O)Nc1ccc2oc(=O)ccc2c1	-2	0	-3	10
Cc1ccc(Cl)cc1N1CCN(S(=O)(=O)c2ccc(-c3ccc(=O)[nH]n3)o2)CC1	2	6	-1	10
O=c1c2c([N+](=O)[O-])cc([N+](=O)[O-])cc2sn1-c1ccc(Br)cc1	-3	7	-1	78*
O=C(c1cccc(Cl)c1)c1nn(-c2ccccc2)c(=O)cc1C(F)(F)F	8.5*	-5	-1	1
O=c1ccn([C@@H]2O[C@H](CNCc3cccn3-c3nccs3)[C@@H](O)[C@H]2O)c(=O)[nH]1	nt	nt	1	2
O=C(CSc1nc2ccccc2n1S(=O)(=O)c1cccc([N+](=O)[O-])c1)NCCc1ccccc1	9.4*	3	9	4
O=C(NCc1ccncc1)c1csc([C@@H]2O[C@H](CO)[C@@H](O)[C@H]2O)n1	0	-5	0	-7
CC(=O)Oc1ccc(Cn2c(C)c(C(=O)NCCC#N)sc2=O)cc1	0	1	13	5
N#Cc1cccc(C(=O)Nc2cc(S(=O)(=O)N3CCOCC3)ccc2N2CCCC2)c1	1	-5	3	-7
C/C(=N\OC(=O)Nc1ccccc1)c1ccc(C)cc1	1	0	1	9
CN1C2C=C(N(CCc3c[nH]c4ccccc34)C(=O)c3ccc(Cl)cc3)CC1CC2 (stereo not given)	0	2	-5	61*
Cc1ccccc1OCc1nc(-c2ccc(NC(=O)c3ccc4c(c3)OCO4)cc2)no1	22*	1	0	-3
Cc1ccccc1CNC(=O)CN(c1cccc([N+](=O)[O-])c1)S(C)(=O)=O	1	30*	-3	16
O=C(Nc1ccc(Cl)c(Cl)c1)c1ccc2c(c1)OCO2	9.3*	9	-6	-7
CC(=O)Nc1cccc(-c2cc(NC(C)=O)c3ncc(-c4cccc(C(F)(F)F)c4)n3c2)c1	4	11	4	10
C[C@H]1CN([C@@H](C)CO)C(=O)c2cc(Br)cnc2O[C@@H]1CN(C)S(=O)(=O)c1ccccc1	-1	-1	13	-5
Cc1cc(C)nc(N2CCCC(C(=O)Nc3cccc(Cl)c3)C2)n1 (stereo not given)	8.4*	20	0	-15
CCOc1ccc(/C=C/C(=O)Nc2ccc(OC)cc2[N+](=O)[O-])cc1	34*	-9	4	6
CCN(CCCNC(=O)Cn1ncc2c(=O)oc3ccccc3c21)c1cccc(C)c1	9.4*	7	12	5
